Values after ≈ are worked out from the molar mass of the structure shown.
Tests used:
Format in all cases: functional
[1] = tested on: Candida albicans; test: Antifungal activity against Candida albicans ATCC 76615 by twofold serial dilution technique
How it was run: (§1)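 Two-fold serial dilution MIC in 96-well microtest plates. Test compounds from DMSO stocks, with fluconazole as reference. MIC read as the first well showing about 80% growth reduction versus the drug-free well.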

[2] = tested on: Candida; test: Antifungal activity against Candida mycoderma by twofold serial dilution technique; how it was run: as §1
[3] = tested on: Staphylococcus aureus; test: Antibacterial activity against Staphylococcus aureus ATCC 25923 by twofold serial dilution technique
[4] = tested on: Bacillus subtilis; test: Antibacterial activity against Bacillus subtilis ATCC 6633 by twofold serial dilution technique
[5] = tested on: Pseudomonas aeruginosa; test: Antibacterial activity against Pseudomonas aeruginosa by twofold serial dilution technique
[6] = tested on: Escherichia coli; test: Antibacterial activity against Escherichia coli JM 109 by twofold serial dilution technique
[7] = tested on: Shigella dysenteriae; test: Antibacterial activity against Shigella dysenteriae by twofold serial dilution technique
How it was run: (§2)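 MIC by two-fold broth dilution in 96-well plates following NCCLS. Compounds were dissolved in DMSO as stock, then diluted in Mueller-Hinton broth to 512 down to 0.5. Inoculum was bacterial suspension adjusted with sterile saline to 1 ×10⁵ CFU. Plates were incubated 37 °C for 24 h, with a DMSO-supplemented medium control at matching dilutions. Chloramphenicol was the reference.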

[8] = tested on: Staphylococcus aureus; test: Antibacterial activity against methicillin-resistant Staphylococcus aureus N315 by twofold serial dilution technique; how it was run: as §2
[9] = Antibacterial activity against Eberthella typhosa by twofold serial dilution technique

Compound	MIC [1]	MIC [2]	MIC [3]	MIC [4]	MIC [5]	MIC [6]	MIC [7]	MIC [8]	MIC [9]
C#CCNS(=O)(=O)c1ccc(N)cc1	> 512 µg/mL	> 512 µg/mL	> 512 µg/mL	> 512 µg/mL	> 512 µg/mL	> 512 µg/mL	> 512 µg/mL	> 512 µg/mL	> 512 µg/mL
CCCCCn1cc(CNS(=O)(=O)c2ccc(N)cc2)nn1	> 512 µg/mL	> 512 µg/mL	> 512 µg/mL	> 512 µg/mL	512 µg/mL (≈ 1580 µM)	> 512 µg/mL	512 µg/mL (≈ 1580 µM)	> 512 µg/mL	512 µg/mL (≈ 1580 µM)
CCCCCCn1cc(CNS(=O)(=O)c2ccc(N)cc2)nn1	> 512 µg/mL	> 512 µg/mL	512 µg/mL (≈ 1520 µM)	256 µg/mL (≈ 759 µM)	256 µg/mL (≈ 759 µM)	> 512 µg/mL	256 µg/mL (≈ 759 µM)	512 µg/mL (≈ 1520 µM)	> 512 µg/mL
CCCCCCCCn1cc(CNS(=O)(=O)c2ccc(N)cc2)nn1	> 512 µg/mL	512 µg/mL (≈ 1400 µM)	> 512 µg/mL	256 µg/mL (≈ 700 µM)	128 µg/mL (≈ 350 µM)	512 µg/mL (≈ 1400 µM)	256 µg/mL (≈ 700 µM)	512 µg/mL (≈ 1400 µM)	256 µg/mL (≈ 700 µM)
CCCCCCCCCCn1cc(CNS(=O)(=O)c2ccc(N)cc2)nn1	> 512 µg/mL	> 512 µg/mL	256 µg/mL (≈ 650 µM)	64 µg/mL (≈ 163 µM)	64 µg/mL (≈ 163 µM)	512 µg/mL (≈ 1300 µM)	128 µg/mL (≈ 325 µM)	512 µg/mL (≈ 1300 µM)	128 µg/mL (≈ 325 µM)
CCCCCCCCCCCCn1cc(CNS(=O)(=O)c2ccc(N)cc2)nn1	512 µg/mL (≈ 1210 µM)	256 µg/mL (≈ 607 µM)	128 µg/mL (≈ 304 µM)	128 µg/mL (≈ 304 µM)	32 µg/mL (≈ 75.9 µM)	64 µg/mL (≈ 152 µM)	32 µg/mL (≈ 75.9 µM)	128 µg/mL (≈ 304 µM)	64 µg/mL (≈ 152 µM)
CCCCCCCCCCCCCCCCn1cc(CNS(=O)(=O)c2ccc(N)cc2)nn1	> 512 µg/mL	> 512 µg/mL	256 µg/mL (≈ 536 µM)	256 µg/mL (≈ 536 µM)	64 µg/mL (≈ 134 µM)	256 µg/mL (≈ 536 µM)	128 µg/mL (≈ 268 µM)	512 µg/mL (≈ 1070 µM)	128 µg/mL (≈ 268 µM)
Nc1ccc(S(=O)(=O)NCc2cn(Cc3ccccc3)nn2)cc1	> 512 µg/mL	> 512 µg/mL	512 µg/mL (≈ 1490 µM)	> 512 µg/mL	512 µg/mL (≈ 1490 µM)	> 512 µg/mL	512 µg/mL (≈ 1490 µM)	256 µg/mL (≈ 745 µM)	512 µg/mL (≈ 1490 µM)
Cc1cccc(Cn2cc(CNS(=O)(=O)c3ccc(N)cc3)nn2)c1	> 512 µg/mL	> 512 µg/mL	> 512 µg/mL	512 µg/mL (≈ 1430 µM)	> 512 µg/mL	> 512 µg/mL	> 512 µg/mL	> 512 µg/mL	512 µg/mL (≈ 1430 µM)
Nc1ccc(S(=O)(=O)NCc2cn(Cc3ccc([N+](=O)[O-])cc3)nn2)cc1	> 512 µg/mL	> 512 µg/mL	> 512 µg/mL	256 µg/mL (≈ 659 µM)	> 512 µg/mL	> 512 µg/mL	> 512 µg/mL	256 µg/mL (≈ 659 µM)	> 512 µg/mL
Nc1ccc(S(=O)(=O)NCc2cn(Cc3ccccc3Cl)nn2)cc1	> 512 µg/mL	> 512 µg/mL	> 512 µg/mL	> 512 µg/mL	512 µg/mL (≈ 1360 µM)	> 512 µg/mL	512 µg/mL (≈ 1360 µM)	> 512 µg/mL	> 512 µg/mL
Nc1ccc(S(=O)(=O)NCc2cn(Cc3cccc(Cl)c3)nn2)cc1	> 512 µg/mL	> 512 µg/mL	512 µg/mL (≈ 1360 µM)	> 512 µg/mL	512 µg/mL (≈ 1360 µM)	> 512 µg/mL	> 512 µg/mL	256 µg/mL (≈ 678 µM)	256 µg/mL (≈ 678 µM)
Nc1ccc(S(=O)(=O)NCc2cn(Cc3ccc(Cl)cc3)nn2)cc1	> 512 µg/mL	> 512 µg/mL	512 µg/mL (≈ 1360 µM)	> 512 µg/mL	> 512 µg/mL	> 512 µg/mL	> 512 µg/mL	> 512 µg/mL	512 µg/mL (≈ 1360 µM)
Nc1ccc(S(=O)(=O)NCc2cn(Cc3ccc(Cl)cc3Cl)nn2)cc1	512 µg/mL (≈ 1240 µM)	512 µg/mL (≈ 1240 µM)	64 µg/mL (≈ 155 µM)	128 µg/mL (≈ 310 µM)	64 µg/mL (≈ 155 µM)	128 µg/mL (≈ 310 µM)	32 µg/mL (≈ 77.6 µM)	128 µg/mL (≈ 310 µM)	128 µg/mL (≈ 310 µM)
Nc1ccc(S(=O)(=O)NCc2cn(Cc3ccc(F)cc3)nn2)cc1	> 512 µg/mL	> 512 µg/mL	128 µg/mL (≈ 354 µM)	> 512 µg/mL	128 µg/mL (≈ 354 µM)	256 µg/mL (≈ 708 µM)	128 µg/mL (≈ 354 µM)	> 512 µg/mL	256 µg/mL (≈ 708 µM)
Nc1ccc(S(=O)(=O)NCc2cn(Cc3ccc(F)cc3F)nn2)cc1	256 µg/mL (≈ 675 µM)	512 µg/mL (≈ 1350 µM)	64 µg/mL (≈ 169 µM)	128 µg/mL (≈ 337 µM)	16 µg/mL (≈ 42.2 µM)	128 µg/mL (≈ 337 µM)	16 µg/mL (≈ 42.2 µM)	128 µg/mL (≈ 337 µM)	128 µg/mL (≈ 337 µM)
O=C(N[C@H](CO)[C@H](O)c1ccc([N+](=O)[O-])cc1)C(Cl)Cl [CHLORAMPHENICOL]	–	–	4 µg/mL (≈ 12.4 µM)	2 µg/mL (≈ 6.19 µM)	8 µg/mL (≈ 24.8 µM)	4 µg/mL (≈ 12.4 µM)	4 µg/mL (≈ 12.4 µM)	2 µg/mL (≈ 6.19 µM)	2 µg/mL (≈ 6.19 µM)
OC(Cn1cncn1)(Cn1cncn1)c1ccc(F)cc1F [FLUCONAZOLE]	0.5 µg/mL (≈ 1.63 µM)	4 µg/mL (≈ 13.1 µM)	–	–	–	–	–	–	–

Source: ChEMBL document CHEMBL1250506, “Synthesis of novel sulfanilamide-derived 1,2,3-triazoles and their evaluation for antibacterial and antifungal activities” (2010)
